Values after ≈ are worked out from the molar mass of the structure shown.
What was measured:
5‐LO [1] = details: at‐risk patients with CAD ref 15; cited from earlier work
5‐LO [2] = details: cited from earlier work
[3] = system: LTB4 production in human whole blood; experiment: LTB4 production in human whole blood in vitro; assay type: cell-based; details: read-out: IC50, inhibition of LTB4 production
logD = assay type: physicochemical; details: pH 7.4
[4] = Human plasma protein binding; assay type: in vitro ADME
Caco‐2 = experiment: Caco-2 permeability and efflux; assay type: in vitro ADME
[5] = Solubility of amorphous and crystalline form; assay type: physicochemical; details: amorphous
[6] = system: cytochrome P450 (CYP)3A4 and CYP3A5; experiment: In vitro metabolism studies; assay type: in vitro ADME
[7] = Pharmacokinetics, single ascending dose; assay type: in vivo, human; details: for AUC / CL/F / CLR / t½ / Cmax: geometric mean (%CV); for Tmax: median (range)
Procedure, shortened: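 Fasted (10 h overnight) healthy men received single oral doses of amorphous suspension, n = 6 per dose. K₂EDTA plasma and pooled urine were assayed by LC-MS/MS with a ¹³C₆-labelled internal standard (validated 1–1,000 nmol/L plasma, 20–20,000 nmol/L urine). Noncompartmental analysis used log-linear trapezoidal AUC extrapolated to infinity; CL/F = dose/AUC; CLR = amount excreted unchanged/AUC.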

[8] = Pharmacokinetics, multiple ascending dose; assay type: in vivo, human
Procedure, shortened: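 Amorphous oral suspension was given once daily for 10 days to fasted healthy men (n = 6 per dose), with intensive sampling on days 1 and 10. K₂EDTA plasma and urine were measured by LC-MS/MS with a ¹³C₆-labelled internal standard (validated 1–1,000 nmol/L plasma, 20–20,000 nmol/L urine). Noncompartmental analysis on actual times; CL/F = dose/AUC; CLR = amount excreted unchanged/AUC.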

[9] = system: ex vivo calcium ionophore stimulated LTB4 production in whole blood; parameters: species or system human
Procedure, shortened: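 Lithium-heparin blood was drawn from dosed subjects 24 h before and just before dosing, then at set times after (SAD to 48 h; MAD daily predose and after last dose). Blood aliquots were stimulated in duplicate with 30 μM calcium ionophore A23187 or DMSO at 37°C, 100 rpm, for 30 min, then stopped on ice with EGTA. LTB₄ in plasma was measured by supported liquid extraction LC-MS/MS, against a baseline of the mean day 1/predose value.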

[10] = Clinical safety and tolerability in healthy subjects; assay type: in vivo, human; details: for subjects reporting headache: active drug
Procedure, shortened: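 Healthy men aged 18–50 (BMI 18–30 kg/m², 50–100 kg), randomized, single-blind, placebo-controlled. SAD: single oral suspension doses of 25–1,200 mg, with sentinel pairs reviewed to 24 h. MAD: 60–600 mg once daily for 10 days. Vital signs, ECG, telemetry, clinical laboratory tests and adverse events were recorded before and after dosing and at follow-up 7–10 days post final dose.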

[11] = Human intestinal Ussing chamber metabolism; assay type: in vitro ADME; details: data not shown
[12] = 60 mg OD, day 10, geometric mean (%CV)
[13] = 180 mg OD, day 1, geometric mean (%CV)
[14] = 180 mg OD, day 10, geometric mean (%CV)
[15] = 360 mg OD, day 1, geometric mean (%CV)
[16] = 360 mg OD, day 10, geometric mean (%CV)
[17] = 600 mg OD, day 1, geometric mean (%CV)
[18] = 600 mg OD, day 10, geometric mean (%CV)

CC(c1cc2ccccc2s1)N(O)C(N)=O (centres unmarked) [zileuton]
flow‐mediated dilation in the brachial artery (5‐LO [1]): improved
leukotriene production in blood (5‐LO [1]): inhibited

C[C@H](C#Cc1ccc(Cc2ccc(F)cc2)s1)N(O)C(N)=O [VIA‐2291, Atreleuton]
ex vivo stimulated LTB4 production (5‐LO [2]; patients with ACS ref 13): reduced
noncalcified plaque volume (5‐LO [2]; patients with ACS ref 13): reduced
left ventricular ejection fraction (5‐LO [2]; patients with ACS, dose dependent ref 13, 14): improved

Cc1cc(-c2ccc(C(=O)[C@@H]3CCCC[C@H]3C(=O)Nc3cnn4c3C(=O)NCC4)cc2)n[nH]1 [AZD5718]
IC50 [3]: 39 nM
logD (logD): 2.9
human plasma protein binding [4]: 95.7%
Papp (Caco‐2): 24 10^−6 cm/s
efflux ratio (Caco‐2): 7.4
solubility [5]: 20 µM (≈ 8.93 µg/mL)
CYP‐isoforms involved in the metabolism [6]: (CYP)3A4 and CYP3A5
AUC ([7]; 25 mg single dose): 376.3 (38.1) nmol*h/L
CL/F ([7]; 25 mg single dose): 148.8 (38.1) L/h
CLR ([7]; 25 mg single dose): 0.68 (39.4) L/h
t½ ([7]; 25 mg single dose): 10.3 (51.0) h
Tmax ([7]; 25 mg single dose): 3.0 (1.0–6.0) h
AUC ([7]; 50 mg single dose): 727.0 (15.4) nmol*h/L
CL/F ([7]; 50 mg single dose): 153.9 (15.4) L/h
CLR ([7]; 50 mg single dose): 0.62 (14.7) L/h
Cmax ([7]; 50 mg single dose): 81.6 nM
t½ ([7]; 50 mg single dose): 12.5 (33.3) h
Tmax ([7]; 50 mg single dose): 1.0 (1.0–3.0) h
AUC ([7]; 100 mg single dose): 1,441 (45.3) nmol*h/L
CL/F ([7]; 100 mg single dose): 155.6 (45.3) L/h
CLR ([7]; 100 mg single dose): 0.66 (41.0) L/h
Cmax ([7]; 100 mg single dose): 170 nM
t½ ([7]; 100 mg single dose): 12.7 (35.7) h
Tmax ([7]; 100 mg single dose): 1.0 (0.5–3.0) h
AUC ([7]; 300 mg single dose): 8,462 (20.1) nmol*h/L
CL/F ([7]; 300 mg single dose): 79.4 (20.1) L/h
CLR ([7]; 300 mg single dose): 0.67 (23.7) L/h
Cmax ([7]; 300 mg single dose): 2360 nM
t½ ([7]; 300 mg single dose): 13.7 (43.9) h
Tmax ([7]; 300 mg single dose): 1.0 (0.5–1.0) h
AUC ([7]; 600 mg single dose): 18,810 (42.1) nmol*h/L
CL/F ([7]; 600 mg single dose): 71.5 (42.1) L/h
CLR ([7]; 600 mg single dose): 0.70 (15.4) L/h
Cmax ([7]; 600 mg single dose): 5050 nM
t½ ([7]; 600 mg single dose): 11.4 (18.0) h
Tmax ([7]; 600 mg single dose): 1.0 (1.0–2.0) h
AUC ([7]; 1,200 mg single dose): 35,840 (33.8) nmol*h/L
CL/F ([7]; 1,200 mg single dose): 75.0 (33.8) L/h
CLR ([7]; 1,200 mg single dose): 0.62 (12.1) L/h
Cmax ([7]; 1,200 mg single dose): 6880 nM
t½ ([7]; 1,200 mg single dose): 10.3 (19.0) h
Tmax ([7]; 1,200 mg single dose): 1.5 (1.0–2.0) h
relative bioavailability of the crystalline formulation compared with the amorphous formulation ([7]; SAD, oral suspensions, results not presented): much lower
mean terminal half‐life ([7]; after single dose administration and at steady state, all doses): 10 to 12 h
dose‐linearity of exposure ([7]; single and multiple administration, except Ctrough in the MAD): more than dose proportional increase in exposure
median Tmax ([7]; single and multiple dose, amorphous suspension, fasted): ~1 h
renal clearance as share of total oral clearance ([7]; unchanged drug in urine): ~1%
AUCτ ([8]; 60 mg OD, day 1, geometric mean (%CV)): 1,018 (22.4) nmol*h/L
Tmax ([8]; 60 mg OD, day 1, median (range)): 0.8 (0.5–2.0) h
Cmax ([8]; 60 mg OD, day 1, oral amorphous suspension, N = 6, geometric mean (%CV)): 167 nM
AUCτ [8, 12]: 1,386 (27.4) nmol*h/L
CL/F [8, 12]: 96.9 (27.4) L/h
CLR [8, 12]: 0.64 (16.0) L/h
Cmax [8, 12]: 220 nM
t½ [8, 12]: 11.6 (6.7) h
Tmax ([8]; 60 mg OD, day 10, median (range)): 0.5 (0.5–1.0) h
AUCτ [8, 13]: 3,732 (41.2) nmol*h/L
Cmax [8, 13]: 847 nM
Tmax ([8]; 180 mg OD, day 1, median (range)): 1.0 (1.0–1.0) h
AUCτ [8, 14]: 5,128 (46.9) nmol*h/L
CL/F [8, 14]: 78.6 (46.9) L/h
CLR [8, 14]: 0.75 (16.0) L/h
Cmax [8, 14]: 1240 nM
t½ [8, 14]: 11.2 (13.0) h
Tmax ([8]; 180 mg OD, day 10, median (range)): 1.0 (1.0–1.0) h
AUCτ [8, 15]: 10,350 (28.8) nmol*h/L
Cmax [8, 15]: 2560 nM
Tmax ([8]; 360 mg OD, day 1, median (range)): 1.0 (1.0–2.0) h
AUCτ [8, 16]: 12,760 (31.0) nmol*h/L
CL/F [8, 16]: 63.1 (31.0) L/h
CLR [8, 16]: 0.99 (5.2) L/h
Cmax [8, 16]: 3210 nM
t½ [8, 16]: 9.1 (10.7) h
Tmax ([8]; 360 mg OD, day 10, median (range)): 1.0 (1.0–1.0) h
AUCτ [8, 17]: 16,290 (48.6) nmol*h/L
Cmax [8, 17]: 4930 nM
Tmax ([8]; 600 mg OD, day 1, median (range)): 1.0 (1.0–1.0) h
AUCτ [8, 18]: 23,170 (47.4) nmol*h/L
CL/F [8, 18]: 58.0 (47.4) L/h
CLR [8, 18]: 0.72 (23.3) L/h
Cmax [8, 18]: 5690 nM
t½ [8, 18]: 9.9 (29.2) h
Tmax ([8]; 600 mg OD, day 10, median (range)): 1.5 (1.0–3.0) h
accumulation on repeated dosing ([8]; Ctrough, once daily dosing): small accumulation
time to steady state ([8]; repeated once daily dosing, Ctrough, visual inspection): ~3 days
LTB4 production inhibition throughout the day ([9]; MAD, 180, 360, and 600 mg doses, last day of repeated dosing): > 80%
mean LTB4 inhibition throughout the whole day ([9]; SAD, single doses of 300–1,200 mg): > 80%
fold lower IC50 for ex vivo stimulated LTB4 inhibition ([9]; compared with both AM103 and VIA2291): ~100 fold
subjects experiencing an AE on active drug ([10]; MAD study): 10 subjects
subjects reporting headache ([10]; MAD study): five
serious adverse events ([10]; SAD 25–1,200 mg and MAD 60–600 mg): no serious adverse events
safety and tolerability findings ([10]; SAD and MAD, healthy subjects): No clinically relevant safety and tolerability findings
subjects experiencing an AE on active drug ([10]; SAD study): 17 subjects
subjects reporting headache ([10]; SAD study): three
maximal tolerated dose ([10]; up to 1,200 mg single, 600 mg OD for 10 days): not established
metabolism kinetics [11]: saturable metabolism

Reference: article PMC5944575 (Clinical and Translational Science, 2018)
